ChEMBL document CHEMBL1914317, “Triazole ring-opening leads to the discovery of potent nonsteroidal 17β-hydroxysteroid dehydrogenase type 2 inhibitors” (Eur J Med Chem, 2011)
Active and inactive are the calls of the source. The calls are words filed in the database; no cut-off is given here.

Legend:
[1] = molecular target: T1, Estrogen receptor (Homo sapiens) (UniProt P03372); assay: Displacement of [3H]estradiol from human recombinant ERalpha assessed as relative binding affinity after 1 hr by liquid scintillation counting relative to estradiol
T1 sequence (whole entry): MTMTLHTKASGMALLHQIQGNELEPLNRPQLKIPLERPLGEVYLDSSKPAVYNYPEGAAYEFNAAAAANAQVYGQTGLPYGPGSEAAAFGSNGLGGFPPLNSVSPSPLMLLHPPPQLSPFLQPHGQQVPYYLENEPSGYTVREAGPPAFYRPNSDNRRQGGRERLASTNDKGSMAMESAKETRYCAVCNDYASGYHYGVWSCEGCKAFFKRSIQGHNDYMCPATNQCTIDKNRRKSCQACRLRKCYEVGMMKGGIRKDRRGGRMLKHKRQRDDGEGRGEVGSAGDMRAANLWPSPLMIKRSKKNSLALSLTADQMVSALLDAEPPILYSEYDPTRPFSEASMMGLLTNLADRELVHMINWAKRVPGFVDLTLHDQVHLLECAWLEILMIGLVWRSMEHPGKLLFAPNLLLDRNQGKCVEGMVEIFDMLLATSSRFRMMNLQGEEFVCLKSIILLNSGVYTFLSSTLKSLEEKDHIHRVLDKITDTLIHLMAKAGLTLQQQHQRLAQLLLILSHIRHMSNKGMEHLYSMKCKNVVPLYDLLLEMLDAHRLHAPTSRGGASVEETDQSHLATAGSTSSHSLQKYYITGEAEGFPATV
Method in brief: (§1)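 Recombinant human ERα or ERβ (0.25 pmol) incubated with [3H]-E2 (10 nM) plus test compound, 1 h at room temperature; compound in DMSO (5% final). Nonspecific binding defined with diethylstilbestrol (10 µM). Receptor–ligand complexes captured on hydroxyapatite, washed, resuspended in ethanol, counted by liquid scintillation.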

[2] = molecular target: Estrogen receptor beta (Homo sapiens) (UniProt Q92731); assay: Displacement of [3H]estradiol from human recombinant ERbeta assessed as relative binding affinity after 1 hr by liquid scintillation counting relative to estradiol; method in brief: as §1
[3] = organism: Homo sapiens; assay: Selectivity ratio of IC50 for human placental 17beta-HSD1 to IC50 for human placental 17beta-HSD2
[4] = molecular target: T2, 17-beta-hydroxysteroid dehydrogenase type 1 (Homo sapiens, UniProt P14061); assay: Inhibition of human placental 17beta-HSD1 using [2,4,6,7-3H]-estrone as substrate after 10 mins by radio flow detector-based HPLC analysis in presence of NADH as cofactor
T2 sequence (P14061 whole entry): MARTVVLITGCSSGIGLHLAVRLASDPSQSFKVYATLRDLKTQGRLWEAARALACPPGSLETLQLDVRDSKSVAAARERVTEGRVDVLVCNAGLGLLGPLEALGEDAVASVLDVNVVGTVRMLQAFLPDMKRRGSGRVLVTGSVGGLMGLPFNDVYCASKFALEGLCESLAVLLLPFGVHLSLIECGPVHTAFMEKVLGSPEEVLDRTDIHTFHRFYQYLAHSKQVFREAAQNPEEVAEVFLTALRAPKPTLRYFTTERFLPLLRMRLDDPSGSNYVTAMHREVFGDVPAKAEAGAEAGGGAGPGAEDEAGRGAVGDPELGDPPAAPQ
Method in brief: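 Enzyme was the ammonium sulfate–precipitated cytosolic fraction of fresh homogenised human placenta. It was incubated at 37 °C for 10 min with NADH (500 µM), inhibitor, and unlabelled plus [3H]-E1 (final 500 nM, 0.15 µCi). Reaction stopped with HgCl2, then ether extraction. E1/E2 were separated by HPLC with radioflow detection.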

[5] = molecular target: T3, 17-beta-hydroxysteroid dehydrogenase type 2 (Homo sapiens) (UniProt P37059); assay: Inhibition of 17beta-HSD2; conditions: concentration not given here
T3 sequence (whole entry): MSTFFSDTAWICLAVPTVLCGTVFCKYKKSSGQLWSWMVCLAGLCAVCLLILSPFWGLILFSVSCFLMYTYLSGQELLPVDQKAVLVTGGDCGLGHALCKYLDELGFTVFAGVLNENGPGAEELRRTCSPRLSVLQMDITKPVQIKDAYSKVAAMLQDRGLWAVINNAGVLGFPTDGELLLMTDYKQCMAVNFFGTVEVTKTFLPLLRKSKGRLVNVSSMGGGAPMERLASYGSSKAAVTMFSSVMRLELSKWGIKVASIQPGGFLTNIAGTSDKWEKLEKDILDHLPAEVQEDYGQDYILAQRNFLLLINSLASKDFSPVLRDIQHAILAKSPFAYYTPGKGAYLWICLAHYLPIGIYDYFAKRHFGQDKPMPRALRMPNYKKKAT
Method in brief: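 Human placental microsomal fraction (150,000 g) with NAD+ 1500 µM, 37 °C, in 50 mM phosphate buffer containing 20% glycerol and 1 mM EDTA; DMSO 1% final. Started with unlabelled plus [3H]-E2 (500 nM final), run 20 min, stopped with HgCl2, ether-extracted. E1/E2 separated by HPLC with radioflow detection; % conversion = E1/(E1+E2)×100. At least three independent experiments.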

[6] = molecular target: T3, 17-beta-hydroxysteroid dehydrogenase type 2 (Homo sapiens); assay: Inhibition of human placental 17beta-HSD2 assessed as formation of [2,4,6,7-3H]-estrone using [2,4,6,7-3H]-estradiol as substrate at 1 uM after 20 mins by radio flow detector-based HPLC analysis in presence of NAD+ as cofactor
[7] = molecular target: T4, 17-beta-hydroxysteroid dehydrogenase type 1 (Homo sapiens) (UniProt P14061); assay: Inhibition of human placental 17beta-HSD1 using [2,4,6,7-3H]-estrone as substrate at 1 uM after 10 mins by radio flow detector-based HPLC analysis in presence of NADH as cofactor
T4 sequence (whole entry): T2 sequence (P14061 whole entry)
Method in brief: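 Placental enzyme from the cytosolic fraction after ammonium sulfate precipitation. Incubated with NADH 500 µM, test compound and unlabelled plus [3H]-E1 (500 nM final), 10 min at 37 °C. Stopped, extracted, and steroids separated by HPLC with radioflow detection, as for the type 2 assay.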

[8] = molecular target: T5, 17-beta-hydroxysteroid dehydrogenase type 2 (Homo sapiens, UniProt P37059); assay: Inhibition of human placental 17beta-HSD2 assessed as formation of [2,4,6,7-3H]-estrone using [2,4,6,7-3H]-estradiol as substrate after 20 mins by radio flow detector-based HPLC analysis in presence of NAD+ as cofactor
T5 sequence (P37059 whole entry): T3 sequence (whole entry)

Estrogen receptor beta (Homo sapiens), sequence (Q92731 whole entry): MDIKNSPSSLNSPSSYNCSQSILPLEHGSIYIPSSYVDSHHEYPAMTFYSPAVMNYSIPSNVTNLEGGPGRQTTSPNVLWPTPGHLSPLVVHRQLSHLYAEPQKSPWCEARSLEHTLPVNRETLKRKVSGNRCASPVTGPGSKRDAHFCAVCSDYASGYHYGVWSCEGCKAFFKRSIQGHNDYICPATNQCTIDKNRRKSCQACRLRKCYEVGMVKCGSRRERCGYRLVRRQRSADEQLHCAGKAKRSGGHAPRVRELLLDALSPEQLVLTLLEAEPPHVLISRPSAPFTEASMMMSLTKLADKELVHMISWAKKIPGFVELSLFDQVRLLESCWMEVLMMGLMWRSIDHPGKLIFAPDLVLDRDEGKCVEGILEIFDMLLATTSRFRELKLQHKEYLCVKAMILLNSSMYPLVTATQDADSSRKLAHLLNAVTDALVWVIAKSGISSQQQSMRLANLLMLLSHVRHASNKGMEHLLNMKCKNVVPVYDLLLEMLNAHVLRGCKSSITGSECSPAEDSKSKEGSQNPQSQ

Row | Structure (SMILES) | RBA [1] [%] | RBA [2] [%] | Ratio IC50 [3] | other results
1 | CN(Cc1cccc(O)c1)C(=O)c1ccc(-c2ccccc2O)s1 | < 0.1 | < 0.1 | 20 | –
2 | Cc1cccc(-c2ccc(C(=O)N(C)Cc3cccc(O)c3)s2)c1 | < 0.1 | < 0.1 | 65 | –
3 | COc1cccc(-c2ccc(C(=O)N(C)Cc3cccc(O)c3)s2)c1F | < 0.1 | < 0.1 | 73 | –
4 | CN(Cc1cccc(O)c1)C(=O)c1ccc(-c2cccc(O)c2)s1 | < 0.1 | < 0.1 | 14 | IC50 [4]: 5450 nM
5 | Cn1nc(-c2cccc(O)c2)nc1-c1ccc(-c2cccc(O)c2)s1 | – | – | – | inhibition [5]: 30%
6 | COc1cccc(CN(C)C(=O)c2ccc(-c3ccccc3OC)s2)c1 | < 0.1 | < 0.1 | – | inhibition [6]: 49%; inhibition [7]: inactive
7 | COc1cccc(CN(C)C(=O)c2ccc(-c3ccc(C#N)cc3)s2)c1 | < 0.1 | < 0.1 | – | inhibition [6]: inactive; inhibition [7]: inactive
8 | CN(Cc1cccc(O)c1)C(=O)c1ccc(-c2ccc(C#N)cc2)s1 | < 0.1 | < 0.1 | – | –
9 | COc1ccc(-c2cccc(C(=O)N(C)Cc3cccc(OC)c3)c2)cc1 | < 0.1 | < 0.1 | – | inhibition [6]: 11%; inhibition [7]: inactive
10 | COc1cccc(CN(C)C(=O)c2ccc(-c3cccc(OC)c3)cc2)c1 | < 0.1 | < 0.1 | – | –
11 | CN(Cc1cccc(O)c1)C(=O)c1cccc(-c2cccc(O)c2)c1 | < 0.1 | < 0.1 | 8 | –
12 | COc1cccc(CN(C)C(=O)c2ccc(-c3cccc(C)c3)cc2)c1 | < 0.1 | < 0.1 | > 375 | –
13 | CN(Cc1ccccc1)C(=O)c1ccc(-c2cccc(O)c2)s1 | < 0.1 | < 0.1 | – | –
14 | CN(Cc1cccc(O)c1)C(=O)c1ccc(-c2ccc(O)cc2)s1 | < 0.1 | < 0.1 | 15 | –
15 | COc1cccc(CN(C)C(=O)c2ccc(-c3ccccc3)s2)c1 | < 0.1 | < 0.1 | – | –
16 | CN(Cc1ccccc1)C(=O)c1ccc(-c2ccccc2O)s1 | < 0.1 | < 0.1 | – | –
17 | CN(Cc1ccccc1)C(=O)c1ccc(-c2ccc(O)cc2)s1 | < 0.1 | < 0.1 | – | –
18 | CN(Cc1cccc(O)c1)C(=O)c1ccc(-c2cccc(O)c2F)s1 | < 0.1 | < 0.1 | – | –

Row | Structure (SMILES) | RBA [1] [%] | RBA [2] [%] | Ratio IC50 [3] | other results
19 | COc1cccc(CN(C)C(=O)c2cccc(-c3cccc(OC)c3)c2)c1 | < 0.1 | < 0.1 | – | –
20 | COc1ccc(-c2ccc(C(=O)N(C)Cc3ccccc3)s2)cc1 | < 0.1 | < 0.1 | – | –
21 | COc1ccccc1-c1ccc(C(=O)N(C)Cc2ccccc2)s1 | < 0.1 | < 0.1 | – | –
22 | COc1cccc(CN(C)C(=O)c2ccc(-c3cccc(OC)c3)s2)c1 | < 0.1 | < 0.1 | > 250 | –
23 | Cc1cccc(-c2ccc(C(=O)N(C)Cc3cccc(O)c3)cc2)c1 | < 0.1 | < 0.1 | – | –
24 | COc1ccc(-c2ccc(C(=O)N(C)Cc3cccc(O)c3)s2)cc1 | < 0.1 | < 0.1 | > 250 | –
25 | Cn1nc(-c2cccc(O)c2)nc1-c1ccc(-c2cccc(O)c2)cc1 | – | – | – | inhibition [5]: 42%
26 | CN(Cc1cccc(O)c1)C(=O)c1ccc(-c2cccc(F)c2)s1 | < 0.1 | < 0.1 | 10 | –
27 | CN(Cc1cccc(O)c1)C(=O)c1ccc(-c2ccccc2)s1 | < 0.1 | < 0.1 | – | –
28 | CN(Cc1cccc(O)c1)C(=O)c1ccc(-c2cccc(O)c2)cc1 | < 0.1 | < 0.1 | – | –
29 | CN(Cc1cccc(O)c1)C(=O)c1ccc(-c2cccc(N(C)C)c2)s1 | < 0.1 | < 0.1 | 75 | –
30 | CN(C(=O)Cc1cccc(O)c1)c1cccc(-c2ccc(O)cc2)c1 | < 0.1 | < 0.1 | – | inhibition [6]: 39%; inhibition [7]: inactive
31 | COc1ccc(-c2ccc(C(=O)N(C)Cc3cccc(OC)c3)s2)cc1 | < 0.1 | < 0.1 | – | –
32 | COc1cccc(-c2ccc(C(=O)N(C)Cc3ccccc3)s2)c1 | < 0.1 | < 0.1 | – | –
33 | CN1C(=O)C[C@@H](c2ccccc2)[C@H]1[C@H](O)c1ccc(-c2cccnc2)s1 | – | – | – | IC50 [8]: 50 nM
34 | C[C@]12CC[C@@H]3c4ccc(O)cc4CC[C@H]3[C@@H]1CC[C@@]21CCCC(=O)O1 | < 0.1 | < 0.1 | – | inhibition [6]: 65%; inhibition [5]: 62%
35 | CN(Cc1cccc(O)c1)C(=O)c1cccc(-c2ccc(O)cc2)c1 | < 0.1 | < 0.1 | – | –
36 | CN(Cc1cccc(O)c1)C(=O)c1ccc(-c2ccc(F)cc2)s1 | < 0.1 | < 0.1 | – | –
